Reference: ChEMBL document CHEMBL4017489, “Design, Synthesis, and Evaluation of New Selective NM23-H2 Binders as c-MYC Transcription Inhibitors via Disruption of the NM23-H2/G-Quadruplex Interaction” (J Med Chem, 2017)
Calls of active or inactive are those of the source. The rule behind the calls is not given here.

Experiments:
[1] = target: T1, Nucleoside diphosphate kinase B (Homo sapiens, UniProt P22392); assay: Binding affinity to N-terminal NT-647-NHS labeled NM23-H2 (unknown origin) after 30 mins by MST analysis
Procedure, shortened: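 NM23-H2 N-terminally labeled with RED-NHS dye (20 μM protein, 30 min dark, RT), free dye removed; 200 nM labeled protein with compound from 500 μM, 16 twofold steps, 30 min RT in 50 mM Tris-HCl pH 7.4, 150 mM NaCl, 10 mM MgCl2, 0.05% Tween-20; KD at half-plateau.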

[2] = target: T1, Nucleoside diphosphate kinase B; assay: Binding affinity to NM23-H2 (unknown origin) by SPR analysis
[3] = Binding affinity to biotin-labeled 18-mer duplex DNA hairpin (unknown origin) at 40 uM after 30 mins by SPR analysis
[4] = target: T1, Nucleoside diphosphate kinase B; assay: Binding affinity to NM23-H2 in human SiHa cells assessed as disruption of protein interaction with c-myc G-quadruplex DNA by measuring decrease in c-MYC protein expresson at 2 uM after 48 hrs by Western blot analysis; type: cell-based
Procedure, shortened: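 SiHa cells treated 48 h; lysates (30 μg) on 10% SDS-PAGE, nitrocellulose, anti-c-MYC overnight at 4 °C, HRP secondary, chemiluminescence; β-actin internal control; three repeats.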

[5] = target: T1, Nucleoside diphosphate kinase B; assay: Binding affinity to NM23-H2 (unknown origin) assessed as ratio of Kd for protein interaction with biotin-labeled Pu22 c-myc G-quadruplex DNA in presence and absence of compound after 1 hr by ELISA
[6] = target: T1, Nucleoside diphosphate kinase B; assay: Binding affinity to NM23-H2 in human SiHa cells assessed as disruption of protein interaction with c-myc G-quadruplex DNA by measuring decrease in c-MYC mRNA level at 2 uM after 9 hrs by RT-PCR analysis; type: cell-based
Procedure, shortened: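 SiHa cells treated at 0, 0.5, 1.0, 2.0 μM for 9 h; TRIzol RNA, 1.5 μg reverse-transcribed with oligo(dT); semiquantitative PCR, 30 cycles, 58 °C annealing; bands normalized to β-actin, untreated 100%; three repeats.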

[7] = Binding affinity to Htg21 telomeric G-quadruplex DNA (unknown origin) at 40 uM after 30 mins by SPR analysis
SiHa [8] = assay: Antitumor activity against human SiHa cells xenografted in BALB/C nude mouse assessed as tumor weight at 1 mg/kg, ip administered daily after 3 weeks (reference value: 511.6 mg); type: functional
SiHa [9] = assay: Antitumor activity against human SiHa cells xenografted in BALB/C nude mouse assessed as tumor growth inhibition at 1 mg/kg, ip administered daily after 3 weeks relative to control; type: functional; details: 504 h, read-out: TGI
Mus musculus = assay: Toxicity in BALB/C nude mouse xenografted with human SiHa cells assessed as change in body weight at 1 mg/kg, ip administered daily after 3 weeks; type: organism-based; details: in vivo, 504 h
Procedure, shortened: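 SiHa cells implanted in the right armpit of BALB/c nu/nu mice. At approximately 50 mm3, mice randomized (n = 8/group) to vehicle, compound 2.5 or 5.0 mg/kg, or doxorubicin 1.0 mg/kg, given ip daily for 3 weeks. Body weight and signs of pain, distress or discomfort monitored; tumors excised and weighed. Data given as mean ± SEM, t test against vehicle.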

SiHa [10] = assay: Antiproliferative activity against human SiHa cells after 48 hrs by MTT assay; type: functional, cell-based
[11] = Binding affinity to biotin-labeled Pu22 c-myc G-quadruplex DNA (unknown origin) by SPR analysis

T1 sequence (P22392 whole entry): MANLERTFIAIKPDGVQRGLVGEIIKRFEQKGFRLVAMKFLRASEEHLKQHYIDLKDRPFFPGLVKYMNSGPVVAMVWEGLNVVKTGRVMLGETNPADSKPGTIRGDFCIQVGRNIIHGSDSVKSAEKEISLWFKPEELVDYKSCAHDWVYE

**Q.** For O=C(CCN1CCCC1)Nc1ccc(/C=C2\CCCn3c2nc2cc(NC(=O)CCN4CCCC4)ccc2c3=O)cc1, which Kd [1] is on record?
**A.** Its Kd is 24.6 µM.

**Q.** What about the Kd [2] of the same compound?
**A.** The Kd was 10.4 µM.

**Q.** What about the Activity [3] of the same compound?
**A.** The Activity was “inactive”.

**Q.** What about the Activity [4] of the same compound?
**A.** Its Activity is “Active”.

**Q.** What about the Ratio [5] of the same compound?
**A.** The Ratio was 2.3.

**Q.** And the Activity [6]?
**A.** Its Activity is “Active”.

**Q.** And the Activity [7]?
**A.** Its Activity is “inactive”.

**Q.** With COc1cccc2c1C(=O)c1c(O)c3c(c(O)c1C2=O)C[C@@](O)(C(=O)CO)C[C@@H]3O[C@H]1C[C@H](N)[C@H](O)[C@H](C)O1 [DOXORUBICIN] as the compound, how does the Activity (SiHa [8]) read?
**A.** Its Activity is 165.9 mg.

**Q.** What about the inhibition in vivo at 1 mg/kg (SiHa [9]) of the same compound?
**A.** The inhibition in vivo at 1 mg/kg was 67.6%.

**Q.** What about the Activity (Mus musculus) of the same compound?
**A.** The Activity was “Toxic”.

**Q.** For O=C(NCCCN1CCCC1)c1ccc(/C=C2\CCn3c2nc2cc(NCCN4CCCC4)c(F)cc2c3=O)cc1, which Kd [1] is on record?
**A.** Its Kd is 18 µM.

**Q.** What about the Kd [2] of the same compound?
**A.** The Kd was 19.8 µM.

**Q.** What about the Activity [3] of the same compound?
**A.** The Activity was “inactive”.

**Q.** What about the Activity [4] of the same compound?
**A.** Its Activity is “Active”.

**Q.** What about the IC50 (SiHa [10]) of the same compound?
**A.** Its IC50 is 16.4 µM.

**Q.** And the Activity [6]?
**A.** The Activity was “Active”.

**Q.** And the Kd [11]?
**A.** Its Kd is 2.7 µM.

**Q.** What about the Activity [7] of the same compound?
**A.** The Activity was “inactive”.
